According to ChEMBL document CHEMBL5136960, “Discovery of sustainable drugs for Alzheimer's disease: cardanol-derived cholinesterase inhibitors with antioxidant and anti-amyloid properties” (RSC Med Chem, 2021):
The source made the active and inactive calls. No cut-off for these calls is given here.

Assays:
Cholinesterase [1] = biological target: T1, Cholinesterase (Homo sapiens, UniProt P06276); test: Inhibition of BChE in human serum at 20 uM by Ellman's method; assay type: cell-free
Outline: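 Human serum BChE, 0.02 U, in 0.1 M phosphate pH 8.0 with 340 μM DTNB and 5% methanol final. Compound preincubated with enzyme 20 min at 37 °C, then 550 μM butyrylthiocholine iodide added. Initial rate read as A412 over 240 s, with an enzyme-free blank. Percent inhibition at a single 20 μM. Mean of ≥2 independent experiments, each in triplicate.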

[2] = Antioxidant activity assessed as gallic acid equivalents by HORAC assay; assay type: functional
Outline: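 Hydroxyl radical scavenging (HORAC kit). Methanol stocks (2-4 mM) diluted to 50 µM in assay buffer. Sample and fluorescein incubated 30 min at room temperature, then hydroxyl radical initiator and Fenton reagent added. Fluorescence decay read at ex 480/em 530 nm. AUC minus blank, divided by AUC of 50 µM gallic acid minus blank, gives gallic acid equivalents.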

Acetylcholinesterase [3] = biological target: T2, Acetylcholinesterase (Homo sapiens, UniProt P22303); test: Inhibition of AChE in human serum at 20 uM by Ellman's method; assay type: cell-free
Cholinesterase [4] = biological target: T1, Cholinesterase; test: Inhibition of BChE in human serum by Ellman's method; assay type: cell-free
Outline: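 Human serum BChE, 0.02 U, in 0.1 M phosphate pH 8.0 with 340 μM DTNB and 5% methanol final. 20 min enzyme–compound preincubation at 37 °C, then 550 μM butyrylthiocholine iodide added. Rate from A412 slope over 240 s, blank-corrected. Five concentrations chosen to give 20–80% inhibition. IC50 taken from log concentration–inhibition curves. Mean of ≥2 independent triplicate experiments.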

[5] = biological target: Amyloid-beta precursor protein (Homo sapiens) (UniProt P05067); test: Inhibition of amyloid beta42 (unknown origin) aggregation assessed as non toxic aggregrates formation measured after 48 hrs TEM imaging analysis
Outline: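 Synthetic Aβ42, freeze-dried, redissolved in PBS pH 7.4 to 60 µM and vortexed about 5 min. Compound added at 1:5 Aβ42:compound. A 20 µL aliquot applied to the grid for 2 min, negatively stained with 1% uranyl acetate for 2 min, dried and imaged by TEM at 120 kV.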

[6] = Stability in plasma (unknown orgin) measured after 120 mins; assay type: ADME, cell-free; conditions: read-out: Stability
Outline: (§1)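 Pooled human plasma. Compound added from a 1 µM DMSO solution and incubated at 37 °C for 0, 15, 30, 60 or 120 min. Reaction stopped with cold acetonitrile containing internal standard, then centrifuged. Supernatant analysed by reverse-phase C18 HPLC-MS in positive mode. Compound/IS peak-area ratio at each time, relative to 0 min, gives percent remaining. Phosphate buffer pH 7.4 used as control matrix, rivastigmine as positive control.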

Acetylcholinesterase [7] = biological target: T2, Acetylcholinesterase; test: Inhibition of AChE in human serum by Ellman's method; assay type: cell-free
HepG2 = test: Cytotoxicity against human HepG2 cells assessed as cell viability upto 10 uM for 24 hrs by MTT assay; assay type: toxicity, cell-based; conditions: hepg2, 24 h
Outline: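 HepG2 cells grown in DMEM with 10% FBS and penicillin/streptomycin at 37 °C, 5% CO2. Seeded at 5×10^3 cells/well and left to adhere overnight. Exposed 24 h to 1.25-10 µM, with DMSO vehicle as control. Then 300 µM MTT in DMEM for 2 h at 37 °C. Formazan dissolved in DMSO and read at 570 nm.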

[8] = Solubility of compound in 5% DMSO/PBS solution; assay type: physicochemical
[9] = Stability in plasma (unknown orgin) measured upto 60 mins; assay type: ADME, cell-free; conditions: 1 h; outline: as §1
SH-SY5Y = test: Inhibition of TBH-induced reactive oxygen species production in human SHSY-5Y cells at 10 uM preincubated for 24 hrs followed by TBH addition by DCFH-DA staining based flow cytometry; assay type: functional, cell-based

T2 sequence (P22303 whole entry): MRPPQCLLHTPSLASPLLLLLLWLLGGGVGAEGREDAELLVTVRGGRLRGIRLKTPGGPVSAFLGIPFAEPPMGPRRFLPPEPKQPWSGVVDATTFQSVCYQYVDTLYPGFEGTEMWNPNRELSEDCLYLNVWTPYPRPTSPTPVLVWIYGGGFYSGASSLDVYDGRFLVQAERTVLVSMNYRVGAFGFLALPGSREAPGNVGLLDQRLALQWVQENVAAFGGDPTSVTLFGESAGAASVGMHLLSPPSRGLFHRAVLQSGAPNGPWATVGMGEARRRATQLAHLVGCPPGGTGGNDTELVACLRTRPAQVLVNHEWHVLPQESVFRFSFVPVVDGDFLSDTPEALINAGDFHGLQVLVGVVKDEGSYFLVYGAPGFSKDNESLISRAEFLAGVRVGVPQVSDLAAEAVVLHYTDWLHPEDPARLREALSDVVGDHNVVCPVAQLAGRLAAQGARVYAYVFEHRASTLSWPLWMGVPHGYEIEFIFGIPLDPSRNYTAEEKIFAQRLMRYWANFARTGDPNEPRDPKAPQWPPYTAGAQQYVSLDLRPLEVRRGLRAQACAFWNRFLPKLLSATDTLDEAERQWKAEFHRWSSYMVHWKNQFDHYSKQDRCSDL
Sequence of Amyloid-beta precursor protein (Homo sapiens) (P05067 whole entry): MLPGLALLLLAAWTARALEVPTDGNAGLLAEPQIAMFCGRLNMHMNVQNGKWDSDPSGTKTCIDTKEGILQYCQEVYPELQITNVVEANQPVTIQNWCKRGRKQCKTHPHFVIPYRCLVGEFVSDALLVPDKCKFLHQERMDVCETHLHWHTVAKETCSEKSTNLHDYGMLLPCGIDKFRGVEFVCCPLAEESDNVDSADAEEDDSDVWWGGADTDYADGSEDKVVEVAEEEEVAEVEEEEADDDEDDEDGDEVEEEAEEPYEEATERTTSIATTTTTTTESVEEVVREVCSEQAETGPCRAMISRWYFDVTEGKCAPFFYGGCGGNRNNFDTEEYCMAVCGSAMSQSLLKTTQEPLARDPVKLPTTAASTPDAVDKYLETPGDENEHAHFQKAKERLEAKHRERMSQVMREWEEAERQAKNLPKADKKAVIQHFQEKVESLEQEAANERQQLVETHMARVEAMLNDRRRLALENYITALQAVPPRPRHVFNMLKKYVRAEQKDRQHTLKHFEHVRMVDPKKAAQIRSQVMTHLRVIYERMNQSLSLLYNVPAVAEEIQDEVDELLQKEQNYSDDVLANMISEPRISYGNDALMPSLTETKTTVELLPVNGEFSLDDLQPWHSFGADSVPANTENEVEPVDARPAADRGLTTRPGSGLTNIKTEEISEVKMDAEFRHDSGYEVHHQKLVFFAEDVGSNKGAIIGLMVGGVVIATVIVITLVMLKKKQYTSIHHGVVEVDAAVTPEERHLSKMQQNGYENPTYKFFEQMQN
T1 sequence (P06276 whole entry): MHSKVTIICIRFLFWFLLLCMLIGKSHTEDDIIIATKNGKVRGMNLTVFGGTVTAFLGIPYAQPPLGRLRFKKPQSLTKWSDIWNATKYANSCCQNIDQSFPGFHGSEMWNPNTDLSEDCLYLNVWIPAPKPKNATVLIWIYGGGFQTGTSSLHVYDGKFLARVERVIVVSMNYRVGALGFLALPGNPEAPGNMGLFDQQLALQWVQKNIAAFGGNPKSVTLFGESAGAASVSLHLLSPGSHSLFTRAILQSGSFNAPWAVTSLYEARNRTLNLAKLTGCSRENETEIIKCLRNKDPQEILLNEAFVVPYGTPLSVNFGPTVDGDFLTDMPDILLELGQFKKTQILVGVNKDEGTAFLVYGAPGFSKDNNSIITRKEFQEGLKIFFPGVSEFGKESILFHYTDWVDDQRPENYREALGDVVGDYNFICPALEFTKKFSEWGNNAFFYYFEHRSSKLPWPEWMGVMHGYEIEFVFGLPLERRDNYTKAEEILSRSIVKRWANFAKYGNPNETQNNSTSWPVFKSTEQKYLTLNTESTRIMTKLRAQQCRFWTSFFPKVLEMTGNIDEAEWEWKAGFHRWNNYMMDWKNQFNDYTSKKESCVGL

Row | Compound | inhibition (Cholinesterase [1]) [%] | Activity [2] [equiv] | inhibition (Acetylcholinesterase [3]) [%] | IC50 (Cholinesterase [4]) [µM] | inhibition [5] | remaining at 2 h [6] [%] | IC50 (Acetylcholinesterase [7]) [µM] | Activity (HepG2) | solubility [8] [mM] | Stability [9] | inhibition (SH-SY5Y)
1 | CN1CCN(Cc2ccc(CCCCCCCCO)cc2O)CC1 | 10.6 | 4.8 | < 5 | – | – | – | – | – | – | – | –
2 | CN(Cc1ccccc1)Cc1ccc(CCCCCCCCO)cc1O | 68.3 | 3.7 | 19.4 | 6.74 | Active | – | – | – | – | – | –
3 | OCCCCCCCCc1ccc(CN2CCSCC2)c(O)c1 | 16.6 | 4.38 | 12.1 | – | – | – | – | – | – | – | –
4 | OCCCCCCCCc1ccc(CN2CCCCC2)c(O)c1 | 73.5 | 4.37 | 40.5 | 6.12 | Active | 97 | 30 | Non-Toxic | < 3.9 | Stable | Active
5 | COc1cc(/C=C/C(=O)O)ccc1O | – | 4.04 | – | – | – | – | – | – | – | – | –
6 | OCCCCCCCCc1ccc(CN2CCCC2)c(O)c1 | 59 | 4.88 | 31.1 | 13.3 | – | – | 47.6 | – | – | – | –
7 | OCCCCCCCCc1ccc(CN2CCNCC2)c(O)c1 | 17.7 | 1.49 | < 10 | – | – | – | – | – | – | – | –
8 | CC(=O)N1CCN(Cc2ccc(CCCCCCCCO)cc2O)CC1 | < 5 | 4.52 | < 10 | – | – | – | – | – | – | – | –
9 | CCN(CC)Cc1ccc(CCCCCCCCO)cc1O | 50.5 | 5.49 | 12.4 | 17.5 | Active | – | – | – | – | – | –
10 | OCCCCCCCCc1ccc(CN2CCOCC2)c(O)c1 | < 10 | 9.73 | < 5 | – | Active | – | – | – | – | – | –
11 | OCCCCCCCCc1ccc(CN2CCCCCC2)c(O)c1 | 77.1 | 3.5 | < 10 | 4.62 | Active | 85 | 785 | Non-Toxic | < 5 | Stable | Active
